Assay results from ChEMBL document CHEMBL1136692, “Pharmacokinetic optimization of 3-amino-6-chloropyrazinone acetamide thrombin inhibitors. Implementation of P3 pyridine N-oxides to deliver an orally bioavailable series containing P1 N-benzylamides” (Bioorg Med Chem Lett, 2003).

How the values were obtained:
[1] = Partition coefficient (logP) of the compound; type: physicochemical; settings: octanol/water
[2] = t1/2 in dog; type: ADME, organism-based, Canis lupus familiaris; settings: in vivo
Method in brief: (§1)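 Dog pharmacokinetics after oral dosing at 1 mg/kg, or at 0.7 or 0.5 mg/kg where footnoted. Cmax (µM) and oral half-life (h) from plasma levels.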

[3] = species: Homo sapiens; assay: Human microsome stabilities are reported as the ratio of the % remaining after a 1 hr incubation versus the internal standard thrombin inhibitor; type: functional; set-up: unit not given here
[4] = biological target: Prothrombin (Homo sapiens, UniProt P00734); assay: Inhibitory activity against human thrombin
[5] = species: Homo sapiens; assay: Concentration required to double the activated partial thromboplastin time (aPPT) in human plasma; type: functional, cell-free
Method in brief: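 Anticoagulant assay in human plasma. The value is the concentration of inhibitor that doubles the activated partial thromboplastin time (2×aPTT).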

[6] = Maximum plasma concentration (Cmax) in dog at a dose of 1 mg/kg; type: ADME, organism-based, Canis lupus familiaris; set-up: dose 1 mg/kg; method in brief: as §1
[7] = Maximum plasma concentration (Cmax) in dog at a dose of […] mg/kg; type: ADME, organism-based, Canis lupus familiaris
[8] = Plasma clearance (pharmacokinetic parameter) in dog (in vivo) at a dose of 1 mg/kg; type: ADME, organism-based, Canis lupus familiaris; set-up: dose 1 mg/kg; settings: read-out: Clp
Method in brief: (§2)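 Plasma clearance and volume of distribution determined at a species-specific dose: 1 mg/kg for dog, 10 mg/kg for rat, 5 mg/kg for rhesus.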

[9] = Oral bioavailability (10 mg/kg) was determined in rat; type: ADME, organism-based; settings: in vivo
[10] = Oral bioavailability (1 mg/kg) was determined in dog; settings: in vivo
[11] = Maximum plasma concentration (Cmax) in rhesus monkey(in vivo) at a dose of 5 mg/kg; type: ADME, organism-based; set-up: dose 5 mg/kg; settings: cercopithecidae
Method in brief: (§3)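 Maximum plasma concentration in rat (10 mg/kg) and in rhesus (5 mg/kg), each measured at the dose stated for its species.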

[12] = Half life period after intravenous administration (5 mg/kg) was determined in rhesus (in vivo); type: ADME, organism-based, Macaca mulatta; settings: rhesus monkey
[13] = test system: Rattus norvegicus; assay: Thrombin time of occlusion after intravenous administration in rat model of FeCl3-induced carotid thrombosis; type: functional
[14] = Vd (5 mg/kg) was determined in rhesus (in vivo); type: ADME, organism-based, Macaca mulatta; settings: rhesus monkey; method in brief: as §2
[15] = test system: Rattus norvegicus; assay: […] activated partial thromboplastin time(APPT) after intravenous administration in rat model of FeCl3-induced carotid thrombosis; type: functional
[16] = Plasma clearance (pharmacokinetic parameter) in rhesus (in vivo) at a dose of 5 mg/kg; type: ADME, organism-based, Macaca mulatta; set-up: dose 5 mg/kg; settings: rhesus monkey, read-out: Clp; method in brief: as §2
[17] = test system: Rattus norvegicus; assay: Time of occlusion after intravenous administration in rat model of FeCl3-induced carotid thrombosis; type: functional
Method in brief: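 Rat carotid artery thrombosis induced with FeCl3. Compound given iv as a continuous infusion (µg/kg/min; vehicle 0.3% DMSO). Read-outs: incidence of occlusion, time to occlusion, thrombin time, aPTT (s) and plasma level (µM).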

[18] = Oral bioavailability (5 mg/kg) was determined in rhesus; settings: Macaca mulatta, rhesus monkey, in vivo
[19] = Maximum plasma concentration (Cmax) in rat (in vivo) at a dose of 10 mg/kg; type: ADME, organism-based; set-up: dose 10 mg/kg; method in brief: as §3
[20] = Plasma clearance (pharmacokinetic parameter) in rat (in vivo) at a dose of 10 mg/kg; type: ADME, organism-based; set-up: dose 10 mg/kg; settings: read-out: Clp; method in brief: as §2
[21] = Vd (1 mg/kg) was determined in dog (in vivo); type: ADME, organism-based, Canis lupus familiaris; method in brief: as §2
[22] = Vd (10 mg/kg) was determined in rat (in vivo); type: ADME, organism-based; method in brief: as §2
[23] = Half life period after intravenous administration (1 mg/kg) was determined in dog (in vivo); type: ADME, organism-based, Canis lupus familiaris
[24] = Maximum plasma concentration (Cmax) in dog (in vivo) at a dose of 1 mg/kg; type: ADME, organism-based, Canis lupus familiaris; set-up: dose 1 mg/kg; method in brief: as §1
[25] = Half life period after intravenous administration (10 mg/kg) was determined in rat (in vivo); type: ADME, organism-based
[26] = Half life period after intravenous administration in dog; type: ADME, organism-based, Canis lupus familiaris; settings: in vivo
Method in brief: (§4)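 Dog pharmacokinetics. Parameters are plasma clearance (mL/min/kg), volume of distribution (L/kg), iv half-life (h) and oral bioavailability F (%).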

[27] = Vd in dog; type: ADME, organism-based, Canis lupus familiaris; settings: in vivo; method in brief: as §4
[28] = Compound was tested for percent protein binding (PB) in human; type: ADME; settings: read-out: PB (converted)
Method in brief: (§5)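 Plasma protein binding given as percent free drug, measured in dog plasma and in human plasma.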

[29] = Plasma clearance (pharmacokinetic parameter) in dog was determined; type: ADME, organism-based, Canis lupus familiaris; settings: read-out: Clp; method in brief: as §4
[30] = Compound was tested for percent protein binding (PB) in dog; type: ADME, organism-based, Canis lupus familiaris; settings: read-out: PB (converted); method in brief: as §5
[31] = Oral bioavailability in dog; type: ADME, organism-based, Canis lupus familiaris; settings: in vivo; method in brief: as §4

Row | SMILES | logP [1] | half-life [2] [h] | Ki [4] [nM] | Cmax [6] [nM] | Ratio [3] | Concentration [5] [µM] | further results
1 | O=C(Cn1c(Cl)cnc(NCC(F)(F)c2cccc[n+]2[O-])c1=O)NCc1ccccc1OCC(F)(F)F | 1.93 | 2.5 | 1.8 | 2290 | 0 | 0.58 | 
2 | O=C(Cn1c(Cl)cnc(NCC(F)(F)c2cccc[n+]2[O-])c1=O)NCc1c(F)cccc1C(F)(F)F | 1.89 | 2.4 | 1.3 |  | 0 | 0.88 | Cmax ([7]; 0.7 mg/kg): 70 nM
3 | O=C(Cn1c(Cl)cnc(NCC(F)(F)c2cccc[n+]2[O-])c1=O)NCc1cccc(F)c1 | Not Active | 4.1 | 7.3 |  | 0.71 | 0.86 | Cmax ([7]; 0.5 mg/kg): 1370 nM
4 | Cc1cccc(CNC(=O)Cn2c(Cl)cnc(NCC(F)(F)c3cccc[n+]3[O-])c2=O)c1 | 1.81 | 1.1 | 0.8 | 2190 | 0.58 | 0.3 | 
5 | O=C(Cn1c(Cl)cnc(NCC(F)(F)c2cccc[n+]2[O-])c1=O)NCc1cccc(OC(F)F)c1 | 1.73 | 4.8 | 7 | 120 | 0.54 | 0.97 | 
6 | O=C(Cn1c(Cl)cnc(NCC(F)(F)c2cccc[n+]2[O-])c1=O)NCc1cc(F)ccc1F | Not Active | 3.9 | 2.4 | 2290 | 0.05 | 0.43 | 
7 | O=C(Cn1c(Cl)cnc(NCC(F)(F)c2cccc[n+]2[O-])c1=O)NCc1cc(F)ccc1C(F)(F)F | 1.99 | 2.8 | 1.7 | 990 | 0 | 0.63 | 
8 | O=C(Cn1c(Cl)cnc(NCC(F)(F)c2cccc[n+]2[O-])c1=O)NCc1ncccc1Cl | 0.75 | 5.5 | 2.9 |  | 1.3 | 0.47 | Cmax ([7]; 0.7 mg/kg): 1090 nM; half-life [26]: 6 h; Vd [27]: 1.17 L/kg; fraction unbound [28]: 0.59; clearance [29]: 3.03 mL/min/kg; fraction unbound [30]: 0.5
9 | O=C(Cn1c(Cl)cnc(NCC(F)(F)c2cccc[n+]2[O-])c1=O)NCc1cccc(Br)c1 | 2.11 | 3.6 | 0.19 | 1010 | 0.14 | 0.28 | 
10 | O=C(Cn1c(Cl)cnc(NCC(F)(F)c2ccccn2)c1=O)NCc1ncccc1F [DPOC-4088] |  |  |  |  |  | 0.78 | half-life [26]: 4.5 h; Vd [27]: 0.62 L/kg; fraction unbound [28]: 0.86; clearance [29]: 2.2 mL/min/kg; fraction unbound [30]: 0.67
11 | O=C(Cn1c(Cl)cnc(NCC(F)(F)c2ccccn2)c1=O)NCc1ccccc1F |  |  | 4.8 | 17 |  | 1.24 | 
12 | O=C(Cn1c(Cl)cnc(NCC(F)(F)c2cccc[n+]2[O-])c1=O)NCc1c(F)cccc1F | 1.23 | 6.2 | 0.85 | 210 | 3.4 | 0.33 | 
13 | O=C(Cn1c(Cl)cnc(NCC(F)(F)c2cccc[n+]2[O-])c1=O)NCc1c(F)ccc(F)c1F | 1.42 | 3.5 | 1.1 | 1510 | 0.04 | 0.31 | 
14 | O=C(Cn1c(Cl)cnc(NCC(F)(F)c2cccc[n+]2[O-])c1=O)NCc1ccc(F)c(Cl)c1 | 1.98 | 2.4 | 3.6 | 420 | 0 | 0.78 | 
15 | O=C(Cn1c(Cl)cnc(NCC(F)(F)c2cccc[n+]2[O-])c1=O)NCc1ncccc1F | 0.19 | 2.5 | 3.1 | 1780 | 6.5 | 0.54 | bioavailability [31]: 83%; half-life [26]: 2.9 h; Vd [27]: 1.13 L/kg; fraction unbound [28]: 0.3; clearance [29]: 4.91 mL/min/kg; fraction unbound [30]: 0.2
16 | COc1cccc(CNC(=O)Cn2c(Cl)cnc(NCC(F)(F)c3cccc[n+]3[O-])c2=O)c1 | 1.31 | 2.8 | 1.2 | 1220 | 0.71 | 0.43 | 

The next lines start with results.

Row | logP [1] | half-life [2] [h] | Ki [4] [nM] | Cmax [6] [nM] | SMILES | Ratio [3] | Concentration [5] [µM] | further results
17 | 1.63 | 2.8 | 3 | 2030 | O=C(Cn1c(Cl)cnc(NCC(F)(F)c2cccc[n+]2[O-])c1=O)NCc1ccccc1OC(F)F | 0 | 0.69 | 
18 | 2.14 | 2.5 | 2 | 290 | O=C(Cn1c(Cl)cnc(NCC(F)(F)c2cccc[n+]2[O-])c1=O)NCc1cccc(Cl)c1Cl | 0.39 | 0.88 | 
19 | 1.23 | 6.3 | 7 | 3200 | O=C(Cn1c(Cl)cnc(NCC(F)(F)c2cccc[n+]2[O-])c1=O)NCc1ccccc1 | 1.3 | 0.94 | 
20 | Not Active | 2.1 | 0.16 | 480 | O=C(Cn1c(Cl)cnc(NCC(F)(F)c2cccc[n+]2[O-])c1=O)NCc1cc(Cl)ccc1F | 0 | 0.31 | 
21 | 1.39 | 4.9 |  | 3500 | O=C(Cn1c(Cl)cnc(NCC(F)(F)c2cccc[n+]2[O-])c1=O)NCc1ccccc1F |  | 0.4 | clearance [8]: 1.55 mL/min/kg; bioavailability [9]: 52%; bioavailability [10]: 40%; Cmax [11]: 1050 nM; half-life [12]: 1.1 h; TT [13]: 59.3 s; Vd [14]: 1.5 L/kg; APTT [15]: 22.6 s; clearance [16]: 19 mL/min/kg; TTO [17]: 15; bioavailability [18]: 21%; Cmax [19]: 1940 nM; clearance [20]: 43 mL/min/kg; Vd [21]: 0.49 L/kg; Vd [22]: 0.93 L/kg; half-life [23]: 6.3 h; Cmax [24]: 3280 nM; half-life [25]: 0.43 h
22 | 2.34 | 3 | 2.4 | 1670 | O=C(Cn1c(Cl)cnc(NCC(F)(F)c2cccc[n+]2[O-])c1=O)NCc1ccccc1OC(F)(F)F | 0 | 0.81 | 
23 | Not Active | 2.6 | 0.26 |  | O=C(Cn1c(Cl)cnc(NCC(F)(F)c2cccc[n+]2[O-])c1=O)NCc1cccc(Cl)c1 | 0 | 0.23 | Cmax ([7]; 0.5 mg/kg): 1910 nM
24 | 1.89 | 2.9 | 2.5 | 700 | O=C(Cn1c(Cl)cnc(NCC(F)(F)c2cccc[n+]2[O-])c1=O)NCc1ccccc1Cl | 0.15 | 0.54 | 
25 | 1.36 | 3.8 | 3 |  | COc1ccccc1CNC(=O)Cn1c(Cl)cnc(NCC(F)(F)c2cccc[n+]2[O-])c1=O | 0.44 | 0.56 | Cmax ([7]; 0.5 mg/kg): 2480 nM
26 | 2.24 | 3.7 | 3.6 |  | O=C(Cn1c(Cl)cnc(NCC(F)(F)c2cccc[n+]2[O-])c1=O)NCc1ccccc1C(F)(F)F | 0.05 | 0.93 | Cmax ([7]; 0.5 mg/kg): 1430 nM
27 | 1.91 | 1.2 | 5.2 | 770 | CCOc1ccccc1CNC(=O)Cn1c(Cl)cnc(NCC(F)(F)c2cccc[n+]2[O-])c1=O | 0.08 | 0.87 | 
28 | 2.61 | 2.1 | 0.087 | 110 | O=C(Cn1c(Cl)cnc(NCC(F)(F)c2cccc[n+]2[O-])c1=O)NCc1cc(Cl)ccc1Cl | 1.04 | 0.39 | 
29 | 1.74 | 3.6 |  | 1760 | Cc1ccccc1CNC(=O)Cn1c(Cl)cnc(NCC(F)(F)c2cccc[n+]2[O-])c1=O |  | 0.77 | 
